Screening data as filed in PubChem.
Pf Dd2 growth: P. falciparum Dd2 growth inhibitors, primary screen, SYBR Green fluorescence, single dose replicates | 2.3% of 94,000 active | AID 1159554, 2015 | activity change, % at 10 µM | 72 h; hits give low values; in the data active means activity change below about -80%; inconclusive means no clear call, values can overlap the other calls
IDH1 R132H inh: inhibitors of IDH1 R132H reductase, primary screen, biochemical, plate reader, single point; 0.18% of 70,000 active; inhibition, % at 10 µM; diaphorase/resazurin fluorescence, 60 min; in the data active means inhibition above about 34%; inconclusive means no clear call, values can overlap the other calls; inactive means below about 11%;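 further: 0% = DMSO and 100% = no enzyme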
Tcruzi prolif: T. cruzi intracellular proliferation inhibitors, primary screen, cell-based, beta-gal Tulahuen parasites, NIH3T3 host, luminescence. T. cruzi beta-gal in NIH3T3, GalScreen luminescence, 90 h. inhibition, % at 8.34 µM. 5.9% of 77,000 active. AID 624255, 2012;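 active means mean inhibition above about 93%, with at least 55% of replicates each passing it, limit read from the data, passing the limit was not always enough; inconclusive means only one of those two conditions holds; inactive means neither condition holds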
GASC1 inh: inhibitors of GASC-1 (KDM4C) histone demethylase, primary screen, biochemical, single concentration HTS; Lysine-specific demethylase 4C (Homo sapiens), Q9H3R0; GST-KDM4C 2-372, H3K9me3 peptide, LANCE TR-FRET; inhibition, % at 12.5 µM; 0.15% of 96,000 active; AID 720574, 2013;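 active means mean replicate inhibition above about 25%, with at least 55% of replicates also reaching it, limit read from the data, passing the limit was not always enough; inconclusive means only one of those two conditions met; inactive means neither condition met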
Target sequence (Q9H3R0 2-372 limits assumed): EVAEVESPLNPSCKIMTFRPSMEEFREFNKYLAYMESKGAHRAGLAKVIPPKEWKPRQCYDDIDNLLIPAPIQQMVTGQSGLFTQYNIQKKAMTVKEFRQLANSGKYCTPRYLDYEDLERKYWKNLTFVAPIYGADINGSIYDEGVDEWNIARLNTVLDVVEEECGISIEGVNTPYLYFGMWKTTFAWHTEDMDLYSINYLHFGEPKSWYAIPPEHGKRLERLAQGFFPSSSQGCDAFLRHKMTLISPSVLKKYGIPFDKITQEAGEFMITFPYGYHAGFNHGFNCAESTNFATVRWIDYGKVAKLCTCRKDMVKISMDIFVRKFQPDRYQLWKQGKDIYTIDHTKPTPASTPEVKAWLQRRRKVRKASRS
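material = GST-tagged GASC-1 (JMJD2C) catalytic fragment, aa 2-372 | amount = enzyme final amount 10 nM | medium = HEPES buffer, pH 7.5, plus ascorbate | also added = H3K9me3 peptide substrate, Fe(II), 2-oxoglutarate | dosing = single dose | times = 30 min demethylation and 1 h detection at room temperature | detection = LANCE TR-FRET | read-out basis = Fall in 671/618 emission ratio as inhibition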
An asterisk follows results filed as active; ? = inconclusive; · = no result given; ! = repeats disagree. Sampled rows, rich in hits. Any-hit rate of the full collection: about 5.8%.

SMILES	Pf Dd2 growth	IDH1 R132H inh	Tcruzi prolif	GASC1 inh
O=C(CN1CCOCC1)N[C@H]1CC[C@H](CCNC(=O)C2CCC2)O[C@H]1CO	-22.5	73.3*	57.7	85.4*
CCOc1ccc(NC(=O)C(C)Sc2ncnc3sc(-c4ccccc4)cc23)cc1 (centres undefined)	·	0.2	·	·
C[C@H](CO)N1C[C@H](C)[C@H](CN(C)Cc2ccccc2)Oc2c(NC(=O)c3cnccn3)cccc2C1=O	-4.2	·	62.9	-1.7
COC(=O)c1ccccc1NC(=O)CSc1nc2ccc(C)cc2[nH]1	·	-0.8	·	·
C[C@@H]1CN([C@H](C)CO)S(=O)(=O)c2ccc(C#CC3CC3)cc2O[C@H]1CN(C)Cc1cccnc1	-34.0	60.2*	·	-0.8
O=C1CC(c2ccccc2)N=C(SCC(=O)Nc2ccc3ccccc3c2)N1 (centres undefined)	·	-0.3	·	·
O=C(Cc1cccnc1)N1CC[C@H]2[C@H](CO)Nc3ccc(C#Cc4cccc(F)c4)cc3[C@H]21	-83.8*	·	·	0.8
COc1cccc(-c2ccc3c(c2)[C@@H]2[C@@H](CCN2C(=O)C2CCCCC2)[C@H](CO)N3)c1	-89.0*	·	·	-2.1
CC(=O)c1cccc(NC(=O)C(C)NS(=O)(=O)c2ccc(Br)cc2)c1 (centres undefined)	·	0.1	·	·
N#C[C@@H]1[C@@H](c2ccc(-c3ccc(F)cc3)cc2)[C@H](CO)N1C(=O)Cc1ccccc1	-18.7	·	61.8	-1.4
C[C@H]1CN([C@@H](C)CO)C(=O)Cc2cc(NC(=O)C3CCCCC3)ccc2O[C@@H]1CN(C)CC1CC1	-20.6	0.3	-6.8	2.4
O=C(c1ccc(F)cc1)N1CC(=O)N2[C@H](C1)[C@H](c1ccc(-c3cccnc3)cc1)[C@@H]2CO	-5.9	·	·	-0.4
N#Cc1c[nH]c2ccc(NC(=O)/C=C/c3ccc(OC(F)(F)F)cc3)cc12	·	-1.2	·	·
C[C@H]1CN([C@@H](C)CO)C(=O)c2ccccc2-c2ccccc2CO[C@H]1CN(C)S(=O)(=O)c1ccc(Cl)cc1	-82.8*	·	51.1	0.6
C[C@H](CO)N1C[C@H](C)[C@H](CN(C)Cc2ccc3c(c2)OCO3)Oc2cc(C#CCN(C)C)ccc2S1(=O)=O	?	0.0	76.4	0.5
COc1ccc(-c2ccccc2[C@H]2[C@@H](C#N)N(C(=O)C3CCCC3)[C@@H]2CO)cc1	-97.6*	·	·	-1.3
COc1ccccc1NC(=O)CNS(=O)(=O)c1ccc(C)cc1	·	-0.2	·	·
C[C@H](CO)N1C[C@H](C)[C@H](CN(C)CC2CC2)Oc2ccc(NC(=O)Nc3ccccc3)cc2CC1=O	-89.1*	0.8	-26.5	-3.4
COc1ccc2c3c(n(C)c2c1)[C@@H](CO)N(C(=O)C1CC1)CC31CCN(C(=O)Nc2cccc(F)c2)CC1	-91.2*	·	·	-3.1
C[C@@H]1CCCCO[C@@H](CN(C)S(=O)(=O)c2cccs2)[C@@H](C)CN([C@@H](C)CO)C(=O)c2cc(NC(=O)Nc3ccc(F)cc3)ccc2O1	-35.4	0.6	27.0	0.0
Cc1ccc(S(=O)(=O)N2C[C@H](O)COC[C@H]3O[C@H](CC(=O)NCc4ccc(Cl)c(Cl)c4)CC[C@@H]32)cc1	10.9	·	89.8	-0.3
COc1ccc(CN(C)C[C@H]2Oc3c(NC(=O)CCCCCC(=O)Nc4ccccc4N)cccc3C(=O)N([C@@H](C)CO)C[C@@H]2C)cc1	-94.4*	0.3	·	8.5
COC(=O)c1c(NC(=S)Nc2cccc(S(=O)(=O)N3CCOCC3)c2)sc2c1CCC2	·	0.2	·	·
COc1ccc2c3c(n(C)c2c1)[C@@H](CO)N(C(=O)Nc1ccc(F)cc1)CC31CN(Cc2cccnc2)C1	-72.4	·	·	1.1
COc1ccc(S(=O)(=O)N(C)C[C@H]2OCCCC[C@@H](C)Oc3ccc(NC(=O)c4ccccc4)cc3C(=O)N([C@@H](C)CO)C[C@@H]2C)cc1	-83.1*	·	90.9	15.8
SMILES	Pf Dd2 growth	IDH1 R132H inh	Tcruzi prolif	GASC1 inh
CC(=O)c1cn(CC(=O)Nc2cccc(C(F)(F)F)c2)c2ccccc12	·	0.9	·	·
Cc1noc(C)c1NC(=O)Nc1ccc2c(c1)C(=O)N([C@H](C)CO)C[C@@H](C)[C@H](CN(C)Cc1ccc(Cl)c(Cl)c1)OCCCC[C@H](C)O2	-85.6*	·	75.9	-0.2
COc1ccc(CN(C)C[C@H]2Oc3ccc(NS(=O)(=O)c4ccc(C)cc4)cc3CC(=O)N([C@@H](C)CO)C[C@H]2C)cc1	18.5	2.2	·	1.0
C/C=C/c1ccc2c(c1)O[C@@H](CN(C)Cc1ccccc1)[C@@H](C)CN([C@H](C)CO)S2(=O)=O	-21.8	-0.5	99.8	2.8
COc1ccc(NC(=O)N(C)C[C@H]2OCCCC[C@@H](C)Oc3ccc(NC(=O)Nc4ccc(C(F)(F)F)cc4)cc3C(=O)N([C@H](C)CO)C[C@H]2C)cc1	-83.1*	·	115.8*	0.9
COc1ccc(S(=O)(=O)N(C)C[C@@H]2OCCCC[C@@H](C)Oc3ccc(NC(=O)Nc4ccc5c(c4)OCO5)cc3C(=O)N([C@@H](C)CO)C[C@@H]2C)cc1	-88.2*	·	75.3	1.0
Cc1ccc(OCC(=O)Nc2ccc(Br)cc2C(=O)O)cc1C	·	-0.1	·	·
C[C@@H]1CCCCO[C@H](CN(C)S(=O)(=O)c2cccs2)[C@@H](C)CN([C@@H](C)CO)C(=O)c2cc(NC(=O)Nc3ccc(C(F)(F)F)cc3)ccc2O1	-86.9*	·	93.8	-3.4
O=C(Nc1ccccc1)N1CCCCN2[C@H](C1)[C@@H](c1ccc(-c3ccccc3F)cc1)[C@@H]2CO	-11.2	·	73.4	-0.7
C[C@@H]1CN([C@H](C)CO)C(=O)c2cccc(NC(=O)Nc3ccc(F)cc3)c2O[C@@H]1CN(C)Cc1ccc(C(=O)Nc2ccccc2N)cc1	-89.2*	·	·	-1.9
COc1ccc(CN2CC3(CCN(S(=O)(=O)c4ccc(C)cc4)CC3)c3c([nH]c4cc(OC)ccc34)[C@H]2CO)cc1	-85.7*	·	·	-0.9
C[C@@H]1CN([C@@H](C)CO)C(=O)c2cccc(NC(=O)c3cnccn3)c2O[C@H]1CN(C)Cc1ccc(Cl)c(Cl)c1	-82.9*	-0.2	76.6	-1.5
COc1ccccc1C#Cc1ccc([C@H]2[C@H](C#N)N(C(=O)C3CCCC3)[C@H]2CO)cc1	-65.5	·	·	0.6
OC[C@@H]1[C@@H](c2ccccc2)C2(CN(Cc3ccccc3F)C2)N1Cc1ccccc1F	-88.2*	·	·	-1.6
C[C@@H]1CN([C@@H](C)CO)C(=O)c2c(c3ccccc3n2C)-c2ccccc2CO[C@@H]1CN(C)Cc1cccc(C(F)(F)F)c1	-90.5*	·	·	5.6
Cc1noc(C)c1S(=O)(=O)Nc1ccc2c(c1)C(=O)N([C@H](C)CO)C[C@@H](C)[C@@H](CN(C)C(=O)NC1CCCCC1)OCCCC[C@@H](C)O2	-83.9*	·	-55.1	-2.0
